Measurements published in ChEMBL document CHEMBL3875163, “Novel urea and bis-urea primaquine derivatives with hydroxyphenyl or halogenphenyl substituents: Synthesis and biological evaluation” (Eur J Med Chem, 2016).
Values after ≈ are worked out from the molar mass of the structure shown.

What was measured:
[1] = Growth inhibition of mouse L1210 cells after 72 hrs by MTT assay; type: functional, cell-based; settings: L1210, 72 h
[2] = Growth inhibition of human Molt4/C8 cells after 72 hrs by MTT assay; type: functional, cell-based; settings: MOLT-4, 72 h
[3] = Growth inhibition of human CEM cells after 72 hrs by MTT assay; type: functional, cell-based; settings: CCRF-CEM
[4] = Growth inhibition of human HeLa cells after 72 hrs by MTT assay; type: functional, cell-based
[5] = Growth inhibition of human MIAPaCa2 cells after 72 hrs by MTT assay; type: functional, cell-based; settings: MIA PaCa-2, 72 h
[6] = Growth inhibition of human NCI-H460 cells after 72 hrs by MTT assay; type: functional, cell-based; settings: NCI-H460, 72 h
Method in brief: (§1)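 Modified NCI DTP protocol: cells in DMEM with 10% FBS, 2 mM glutamine, antibiotics, 37 °C, 5% CO2; seeded 1 × 10^4 to 3 × 10^4 cells/ml on day 0, exposed to five 10-fold dilutions (10^-8 to 10^-4 M) for 72 h; solvent control. MTT read-out; quadruplicate points in three experiments; IC50 by linear regression of growth percentages bracketing 50%.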

[7] = Growth inhibition of human SW620 cells after 72 hrs by MTT assay; type: functional, cell-based; settings: SW-620, 72 h; method in brief: as §1
[8] = Growth inhibition of human MCF7 cells after 72 hrs by MTT assay; type: functional, cell-based; settings: MCF7, 72 h; method in brief: as §1
[9] = Antioxidant activity assessed as DPPH radical scavenging activity at 100 uM after 20 mins relative to control; type: functional
Method in brief: (§2)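 Compound in DMSO added to DPPH in absolute ethanol, 0.1 mM final; absorbance at 517 nm after 20 and 60 min at room temperature. At least triplicate.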

[10] = Antioxidant activity assessed as DPPH radical scavenging activity at 100 uM after 60 mins relative to control; type: functional; method in brief: as §2
[11] = Antioxidant activity assessed as inhibition of AAPH-induced linoleic acid lipid peroxidation at 1 x 10^-4 M by UV-absorbance method relative to control; type: functional
Method in brief: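 Linoleic acid peroxidation: 16 mM sodium linoleate dispersion in 0.05 M phosphate buffer pH 7.4 at 37 °C under air, initiated by AAPH (40 mM solution); compound at 1 × 10^-4 M; oxidation followed at 234 nm. At least triplicate.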

Glycine max = test: Inhibition of soybean LOX assessed as reduction in conversion of sodium linoleate to 13-hydroperoxylinoleic acid at 1 x 10^-4 M relative to control
Method in brief: (§3)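 Soybean lipoxygenase incubated at room temperature with sodium linoleate (0.1 mM) and test compound (DMSO stocks); formation of 13-hydroperoxylinoleic acid read at 234 nm. Single-point screening at 1 × 10^-4 M; IC50 from several concentrations. At least triplicate.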

[12] = Inhibition of soybean LOX assessed as reduction in conversion of sodium linoleate to 13-hydroperoxylinoleic acid; parameters: species or system Glycine max; method in brief: as §3
[13] = Growth inhibition of human MCF7 cells by alamar blue assay; type: functional
Staphylococcus aureus [14] = test: Antibacterial activity against Staphylococcus aureus ATCC 6538 after 18 hrs by serial microdilution broth assay; type: functional; settings: ATCC 6538, 18 h
Method in brief: (§4)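 Broth microdilution MIC per EUCAST for aerobic bacteria in Mueller-Hinton broth, serial dilution 1000 to 0.78125 µg/ml from 10 mg/ml DMSO stocks. Inoculum from trypticase soy broth cultures (18 h, 37 °C), set to 0.5 McFarland in PBS pH 7.4, diluted 1:10. 18 h aerobic incubation at 35 °C in dark, then TTC 0.5 mg/ml for 3 h, HCl-isopropanol, A490. MIC = lowest concentration giving 50% inhibition versus untreated; duplicates.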

Staphylococcus aureus [15] = test: Antibacterial activity against methicillin sensitive Staphylococcus aureus ATCC 25923 after 18 hrs by serial microdilution broth assay; type: functional; settings: ATCC 25923, 18 h
Method in brief: (§5)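 EUCAST-based broth microdilution in Mueller-Hinton broth. Glycerol stock cultures grown in trypticase soy broth 18 h at 37 °C; inoculum in PBS pH 7.4 at 0.5 McFarland, diluted 1:10 in broth. Compounds from DMSO stocks, 1000 to 0.78125 µg/ml; 18 h aerobic, 35 °C, dark. TTC 0.5 mg/ml added, 3 h, then HCl/isopropanol, A490. MIC = lowest concentration giving 50% inhibition vs untreated; duplicates, averaged.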

Staphylococcus aureus [16] = test: Antibacterial activity against methicillin sensitive Staphylococcus aureus ATCC 25213 after 18 hrs by serial microdilution broth assay; type: functional; settings: ATCC 25213, 18 h; method in brief: as §4
Staphylococcus aureus [17] = test: Antibacterial activity against methicillin resistant Staphylococcus aureus MFBF 10682 after 18 hrs by serial microdilution broth assay; type: functional; settings: MFBF 10682, 18 h; method in brief: as §5
Staphylococcus aureus [18] = test: Antibacterial activity against methicillin resistant Staphylococcus aureus MFBF 10679 after 18 hrs by serial microdilution broth assay; type: functional; settings: MFBF 10679, 18 h; method in brief: as §5
Enterococcus faecalis [19] = test: Antibacterial activity against vancomycin susceptible Enterococcus faecalis ATCC 29212 after 18 hrs by serial microdilution broth assay; type: functional; settings: ATCC 29212, 18 h; method in brief: as §4
Enterococcus faecalis [20] = test: Antibacterial activity against vancomycin resistant Enterococcus faecalis MFBF 11419 after 18 hrs by serial microdilution broth assay; type: functional; settings: MFBF 11419, 18 h; method in brief: as §5
Bacillus pumilus = test: Antibacterial activity against Bacillus pumilus NCTC 8241 after 18 hrs by serial microdilution broth assay; type: functional; settings: NCTC 8241, 18 h; method in brief: as §4
Bacillus cereus = test: Antibacterial activity against Bacillus cereus ATCC 11778 after 18 hrs by serial microdilution broth assay; type: functional; settings: ATCC 11778, 18 h; method in brief: as §4
Bacillus spizizenii = test: Antibacterial activity against Bacillus subtilis ATCC 6633 after 18 hrs by serial microdilution broth assay; type: functional; settings: ATCC 6633, 18 h; method in brief: as §4
Pseudomonas aeruginosa [21] = test: Antibacterial activity against Pseudomonas aeruginosa ATCC 9027 after 18 hrs by serial microdilution broth assay; type: functional; settings: ATCC 9027, 18 h; method in brief: as §5
Pseudomonas aeruginosa [22] = test: Antibacterial activity against Pseudomonas aeruginosa ATCC 27853 after 18 hrs by serial microdilution broth assay; type: functional; settings: ATCC 27853, 18 h; method in brief: as §4
Pseudomonas aeruginosa [23] = test: Antibacterial activity against multi-drug resistant Pseudomonas aeruginosa MFBF after 18 hrs by serial microdilution broth assay; type: functional; method in brief: as §5
Escherichia coli = test: Antibacterial activity against Escherichia coli ATCC 10535 after 18 hrs by serial microdilution broth assay; type: functional; settings: ATCC 10535, 18 h; method in brief: as §4
Candida albicans = test: Antifungal activity against Candida albicans ATCC 90028 after 18 hrs by serial microdilution broth assay; type: functional; settings: ATCC 90028, 18 h
Method in brief: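 Yeast microdilution in RPMI 1640 with glutamine plus 2% glucose, 1000 to 0.78125 µg/ml from 10 mg/ml DMSO stocks. Growth read with XTT (10 mg/ml) mixed 7:1 with menadione (1 mg/ml in acetone), absorbance at 540 nm. MIC taken as lowest concentration giving 50% growth inhibition versus untreated cells; tests in duplicate.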

[24] = Hemolytic activity against human RBC at 100 ug/ml after 1 hr relative to control; type: ADME, cell-based, Erythrocyte; settings: red blood cells (RBC), read-out: Activity
[25] = Cytotoxicity against HEK cells assessed as reduction in cell viability at 6.25 to 100 ug/ml after 24 hrs by MTT assay; type: toxicity, cell-based; settings: human, hek293, 24 h
Method in brief: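 HEK 293 cells, 5 × 10^3 per well, treated next day for 24 h with compound (range within 200 to 1.5625 µg/ml). MTT 0.5 mg/ml in DMEM/10% FBS, 4 h at 37 °C, 5% CO2; formazan in DMSO, A570. Viability as percent of untreated control; triplicates, three independent experiments.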

inhibition (Glycine max) [%] | IC50 [12] [µM] | Structure (SMILES) | IC50 [1] [µM] | IC50 [2] [µM] | IC50 [3] [µM] | IC50 [4] [µM] | IC50 [5] [µM] | IC50 [6] [µM] | IC50 [7] [µM] | IC50 [8] [µM] | Activity [9] [%] | Activity [10] [%] | inhibition [11] [%] | also measured
67.4 | 40 | COc1cc(NC(C)CCCNC(=O)NNC(=O)Nc2cccc(F)c2)c2ncccc2c1 (stereo unspecified) | 108 | ≥ 250 | 98 | > 250 | 69 | 50 | 9.5 | 0.15 | 75.7 | 100 | 58.2 | –
55.8 | 85 | COc1cc(NC(C)CCCNC(=O)NNC(=O)Nc2ccc(C(F)(F)F)cc2)c2ncccc2c1 (stereo unspecified) | 18 | 24 | 18 | 15 | 19 | 12 | 12 | 0.1 | 99 | 96.1 | 75.3 | –
– | – | COc1cccc2c1C(=O)c1c(O)c3c(c(O)c1C2=O)C[C@@](O)(C(=O)CO)C[C@@H]3O[C@H]1C[C@H](N)[C@H](O)[C@H](C)O1 [DOXORUBICIN] | – | – | – | – | – | – | – | – | – | – | – | IC95 [13]: 1 µM

Structure (SMILES) | inhibition (Glycine max) [%] | IC50 [12] [µM] | IC50 [1] [µM] | IC50 [2] [µM] | IC50 [3] [µM] | IC50 [4] [µM] | IC50 [5] [µM] | IC50 [6] [µM] | IC50 [7] [µM] | IC50 [8] [µM] | Activity [9] [%] | Activity [10] [%] | inhibition [11] [%] | also measured
COc1cc(NC(C)CCCNC(=O)Nc2cccc(O)c2)c2ncccc2c1 (stereo unspecified) | 50.8 | – | 25 | 24 | 32 | 48 | 46 | 25 | 27 | 11 | 48.6 | 52.3 | 66.9 | MIC50 (Staphylococcus aureus [14]): 20 µg/mL (≈ 50.7 µM); MIC50 (Staphylococcus aureus [15]): 50 µg/mL (≈ 127 µM); MIC50 (Staphylococcus aureus [16]): 50 µg/mL (≈ 127 µM); MIC50 (Staphylococcus aureus [17]): 50 µg/mL (≈ 127 µM); MIC50 (Staphylococcus aureus [18]): 100 µg/mL (≈ 254 µM); MIC50 (Enterococcus faecalis [19]): > 100 µg/mL; MIC50 (Enterococcus faecalis [20]): > 100 µg/mL; MIC50 (Bacillus pumilus): 12.5 µg/mL (≈ 31.7 µM); MIC50 (Bacillus cereus): 50 µg/mL (≈ 127 µM); MIC50 (Bacillus spizizenii): 50 µg/mL (≈ 127 µM); MIC50 (Pseudomonas aeruginosa [21]): 100 µg/mL (≈ 254 µM); MIC50 (Pseudomonas aeruginosa [22]): 50 µg/mL (≈ 127 µM); MIC50 (Pseudomonas aeruginosa [23]): 100 µg/mL (≈ 254 µM); MIC50 (Escherichia coli): 100 µg/mL (≈ 254 µM); MIC50 (Candida albicans): > 100 µg/mL; hemolysis at 1 h, 100 ug/ml [24]: < 1%; Activity [25]: Non-Toxic
